Measured values gathered from unrelated publications.
Compare with care: the assays were run in different laboratories.
Medium: plasma

| SMILES | test system | setting | measurement | result |
| --- | --- | --- | --- | --- |
| N=C(N)NCCC[C@H](NC(=O)[C@H](Cc1ccccc1)NC(=O)[C@H](CCC(N)=O)NC(=O)OCc1ccccc1)C(=O)c1nccs1 | female C57BL/6 mouse | intravenous, 5 mg/kg | clearance | 70.2 mL/min/kg |
| CC[C@H](C)CCCCC(=O)N[C@@H](CCN)C(=O)N[C@H](C(=O)N[C@@H](CCN)C(=O)N[C@H]1CCNC(=O)[C@H]([C@@H](C)O)NC(=O)[C@H](CCN)NC(=O)[C@H](CCN)NC(=O)[C@H](CC(C)C)NC(=O)[C@@H](CC(C)C)NC(=O)[C@H](CCN)NC1=O)[C@@H](C)O | male Sprague-Dawley rat | subcutaneous, 10 mg/kg | Tmax | 2.67 h |
| C[C@@H](O)[C@@H]1NC(=O)CNC(=O)[C@H](Cc2c[nH]cn2)NC(=O)[C@H](Cc2c[nH]c3ccccc23)NC(=O)[C@H](CC(N)=O)NC(=O)CNC(=O)C[C@@H](C(=O)N[C@@H](Cc2c[nH]c3ccccc23)C(=O)N[C@@H](Cc2ccccc2)C(=O)N[C@@H](Cc2ccccc2)C(=O)N[C@@H](CC(N)=O)C(=O)N[C@@H](Cc2ccc(O)cc2)C(=O)N[C@@H](Cc2ccc(O)cc2)C(=O)N[C@@H](Cc2c[nH]c3ccccc23)C(=O)O)NC(=O)[C@@H]2CCCN2C(=O)[C@H](CO)NC1=O | mouse | intravenous, 3 mg/kg | clearance | 1.34 mL/min/kg |
| CC(C)[C@]12O[C@H]1[C@@H]1O[C@]13[C@]1(O[C@H]1C[C@H]1C4=C(CC[C@@]13C)C(=O)OC4)[C@@H]2O | SCID mouse | intravenous, 0.6 mg/kg | clearance | 20.5 mL/min/kg |
| CC[C@H](C)[C@H](NC(=O)[C@H](Cc1ccccc1)NC(=O)[C@H](CCC(=O)O)NC(=O)[C@H](CCCCN)NC(=O)[C@H](C)NC(=O)[C@H](C)NC(=O)[C@H](CCC(N)=O)NC(=O)CNC(=O)[C@H](CCC(=O)O)NC(=O)[C@H](CC(C)C)NC(=O)[C@H](Cc1ccc(O)cc1)NC(=O)[C@H](CO)NC(=O)[C@H](CO)NC(=O)[C@@H](NC(=O)[C@H](CC(=O)O)NC(=O)[C@H](CO)NC(=O)[C@@H](NC(=O)[C@H](Cc1ccccc1)NC(=O)[C@@H](NC(=O)CNC(=O)[C@H](CCC(=O)O)NC(=O)[C@H](C)NC(=O)N(N)Cc1c[nH]cn1)[C@@H](C)O)[C@@H](C)O)C(C)C)C(=O)N[C@@H](C)C(=O)N[C@@H](Cc1c[nH]c2ccccc12)C(=O)N[C@@H](CC(C)C)C(=O)N[C@H](C(=O)N[C@@H](CCCNC(=N)N)C(=O)NCC(=O)N[C@@H](CCCNC(=N)N)C(=O)NCC(=O)O)C(C)C | male CD-1 mouse | intravenous, 1 mg/kg, single dose | C0 | 37700 ng/mL |
| CC[C@H](C)[C@@H]1NC(=O)[C@@H]2CCCN2C(=O)[C@H](CC(C)C)NC(=O)[C@H](CC(C)C)NC(=O)CNC(=O)[C@@H](NC(=O)[C@@H](NC(=O)[C@H](CC(=O)O)NC(=O)CNC(=O)[C@@H](NC(=O)[C@H](C)NC(=O)CNC(=O)[C@H](CCCCN)NC(=O)[C@H](CC(C)C)NC(=O)[C@H](CC(C)C)NC(=O)[C@H](CCCCN)NC(=O)CNC(=O)[C@@H](NC(=O)[C@@H](N)CC(C)C)C(C)C)C(C)C)C(C)C)CSSC[C@@H](C(=O)O)NC1=O | female C57BL/6 mouse | intravenous, 10 mg/kg, single dose | C0 | 3190 ng/mL |
| CC(=O)c1c(C)c2cnc(Nc3ccc(C4CCN(CCS(C)(=O)=O)CC4)cn3)nc2n(C2CCCC2)c1=O | male beagle dog | oral, 6 mg/kg, multiple doses | Cmax | 98.5 ng/mL |
| CC(C)=CCC[C@](C)(O[C@@H]1O[C@H](CO)[C@@H](O)[C@H](O)[C@H]1O)[C@H]1CC[C@]2(C)[C@@H]1[C@H](O)C[C@@H]1[C@@]3(C)CC[C@H](O)C(C)(C)[C@@H]3CC[C@]12C | mouse | intravenous, 2 mg/kg | clearance | 0.46 L/h |
